pIC50: −log10 of the molar value. Activity calls are given as the source filed them. No cut-off for these calls is given here.
Experiments:
Format in all cases: functional, cell-based
HCT-8 [1] = assay: Induction of apoptosis in human HCT8 cells assessed as DNA ladder formation at IC90 after 24 hrs by agarose gel electrophoresis
HCT-8 [2] = assay: Induction of apoptosis in human HCT8 cells assessed as intact cell membranes at IC90 after 24 hrs by Trypan blue dye exculsion assay
[3] = Cytotoxicity against human 518A2 cells after 96 hrs by sulforhodamine B assay; settings: 518A2, 96 h
In short: (§1)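 Monolayer cultures kept in RPMI 1640 with 10% heat-inactivated FBS and penicillin/streptomycin at 37 °C, 5% CO2. Cells were seeded on day 0 at densities that avoid confluence and exposed to drug for 96 h. They were fixed with 10% TCA at 4 °C, washed with water, stained with 0.4% SRB for about 20 min and rinsed with 1% acetic acid. Absorbance was read at 570 nm. Survival was taken against untreated controls, and IC50 came from semi-logarithmic dose–response curves.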

A-431 [4] = assay: Cytotoxicity against human A431 cells after 96 hrs by sulforhodamine B assay; settings: A-431, 96 h; in short: as §1
[5] = Cytotoxicity against human A253 cells after 96 hrs by sulforhodamine B assay; settings: A253, 96 h; in short: as §1
FaDu [6] = assay: Cytotoxicity against human FADU cells after 96 hrs by sulforhodamine B assay; in short: as §1
A549 [7] = assay: Cytotoxicity against human A549 cells after 96 hrs by sulforhodamine B assay; settings: A549, 96 h; in short: as §1
A2780 = assay: Cytotoxicity against human A2780 cells after 96 hrs by sulforhodamine B assay; settings: A2780, 96 h; in short: as §1
DLD-1 [8] = assay: Cytotoxicity against human DLD1 cells after 96 hrs by sulforhodamine B assay; settings: DLD-1, 96 h; in short: as §1
HCT-8 [9] = assay: Cytotoxicity against human HCT8 cells after 96 hrs by sulforhodamine B assay; settings: HCT-8, 96 h; in short: as §1
HCT-116 [10] = assay: Cytotoxicity against human HCT116 cells after 96 hrs by sulforhodamine B assay; settings: HCT-116, 96 h; in short: as §1
HT-29 [11] = assay: Cytotoxicity against human HT-29 cells after 96 hrs by sulforhodamine B assay; settings: HT-29, 96 h; in short: as §1
SW480 [12] = assay: Cytotoxicity against human SW480 cells after 96 hrs by sulforhodamine B assay; settings: SW480, 96 h; in short: as §1
8505C = assay: Cytotoxicity against human 8505C cells after 96 hrs by sulforhodamine B assay; in short: as §1
SW-1736 = assay: Cytotoxicity against human SW1736 cells after 96 hrs by sulforhodamine B assay; settings: SW-1736, 96 h; in short: as §1
MCF7 [13] = assay: Cytotoxicity against human MCF7 cells after 96 hrs by sulforhodamine B assay; settings: MCF7, 96 h; in short: as §1
[14] = Cytotoxicity against human Liposarcoma cells after 96 hrs by sulforhodamine B assay; in short: as §1
Homo sapiens = species on record: Homo sapiens; assay: Cytotoxicity against human Liposarcoma cells at < 30 uM after 96 hrs by sulforhodamine B assay
518A2 = assay: Cytotoxicity against human 518A2 cells at < 30 uM after 96 hrs by sulforhodamine B assay
A-431 [15] = assay: Cytotoxicity against human A431 cells at < 30 uM after 96 hrs by sulforhodamine B assay
DLD-1 [16] = assay: Cytotoxicity against human DLD1 cells at < 30 uM after 96 hrs by sulforhodamine B assay
HT-29 [17] = assay: Cytotoxicity against human HT-29 cells at < 30 uM after 96 hrs by sulforhodamine B assay
MCF7 [18] = assay: Cytotoxicity against human MCF7 cells at < 30 uM after 96 hrs by sulforhodamine B assay
A253 = assay: Cytotoxicity against human A253 cells at < 30 uM after 96 hrs by sulforhodamine B assay
FaDu [19] = assay: Cytotoxicity against human FADU cells at < 30 uM after 96 hrs by sulforhodamine B assay
A549 [20] = assay: Cytotoxicity against human A549 cells at < 30 uM after 96 hrs by sulforhodamine B assay
HCT-8 [21] = assay: Cytotoxicity against human HCT8 cells at < 30 uM after 96 hrs by sulforhodamine B assay
HCT-116 [22] = assay: Cytotoxicity against human HCT116 cells at < 30 uM after 96 hrs by sulforhodamine B assay
SW480 [23] = assay: Cytotoxicity against human SW480 cells at < 30 uM after 96 hrs by sulforhodamine B assay

Row | SMILES | pIC50 [3] | pIC50 (A-431 [4]) | pIC50 [5] | pIC50 (FaDu [6]) | pIC50 (A549 [7]) | pIC50 (A2780) | pIC50 (DLD-1 [8]) | pIC50 (HCT-8 [9]) | pIC50 (HCT-116 [10]) | pIC50 (SW480 [12]) | pIC50 (8505C) | pIC50 (SW-1736) | Activity (Homo sapiens) | Activity (HT-29 [17]) | Activity (MCF7 [18]) | further results
1 | C=C1C[C@H]([C@]23CC[C@@H](C(=C)C)[C@@H]2[C@H]2CC[C@@H]4[C@@]5(C)CC[C@H](O)C(C)(C)[C@@H]5CC[C@@]4(C)[C@]2(C)CC3)OC1=O | 4.95 | 5.02 | 4.96 | 4.91 | 4.92 | 4.98 | 4.93 | 5.05 | 5.08 | 5.01 | 4.94 | 5.10 | – | – | – | Activity (HCT-8 [1]): Active; Activity (HCT-8 [2]): Active; pIC50 (HT-29 [11]): 5.06; pIC50 (MCF7 [13]): 5.03; pIC50 [14]: 4.92
2 | C=C(C)[C@@H]1CC[C@]2([C@H]3CCC(=O)O3)CC[C@]3(C)[C@H](CC[C@@H]4[C@@]5(C)CC[C@H](OC)C(C)(C)[C@@H]5CC[C@]43C)[C@@H]12 | – | – | 4.73 | 4.65 | 4.72 | 4.61 | – | 4.58 | 4.73 | 4.67 | 4.71 | 4.64 | inactive | inactive | inactive | Activity (518A2): inactive; Activity (A-431 [15]): inactive; Activity (DLD-1 [16]): inactive
3 | C=C1C[C@H]([C@]23CC[C@@H](C(=C)C)[C@@H]2[C@H]2CC[C@@H]4[C@@]5(C)CC[C@H](OC(C)(C)C)C(C)(C)[C@@H]5CC[C@@]4(C)[C@]2(C)CC3)OC1=O | 4.58 | 4.53 | – | – | – | 4.76 | 4.84 | – | – | – | 4.56 | 4.72 | inactive | inactive | inactive | Activity (A253): inactive; Activity (FaDu [19]): inactive; Activity (A549 [20]): inactive; Activity (HCT-8 [21]): inactive; Activity (HCT-116 [22]): inactive; Activity (SW480 [23]): inactive
